Measured values: PMC10913580 (Nature chemistry, 2023)

What was measured:
[1] = system: ternary complex between CRBN and off-target ZFP91; assay: NanoBRET ternary complex formation assay; format: cell-based; conditions: U2OS cells expressing ZFP91-NLuc and HaloTag-CRBN, 1 μM dose
Summary of the method: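 U2OS stably expressing ZFP91–NLuc, transfected with HaloTag–CRBN plasmid (2 μg per 100,000 cells). After 14 h, plated at 3,000 cells/well in phenol-red-free Opti-MEM with 4% FBS. NanoBRET 618 ligand 100 nM final, 18 h; no-ligand control wells. Compound 1 μM final, 15 min; furimazine 10 μM final, 5 min. mBU = (618/460 nm emission) × 1,000, minus no-ligand control.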

ZFP91 [2] = target: T1, ZFP91 (Homo sapiens, UniProt Q96JP5+Q96SW2); assay: Immunoblot of endogenous ZFP91 in H2228 cells; format: cell-based
Summary of the method: (§1)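 Cells grown in RPMI 1640 with 10% FBS, then compound-treated. Lysis in ice-cold M-PER with protease and phosphatase inhibitors. 20–50 μg protein run on 4–12% Bis-Tris gels and transferred to nitrocellulose. Probed with anti-ZFP91 or anti-IKZF3 primary antibodies (1:1,000), then fluorescent secondaries (1:3,000).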

ZFP91 [3] = target: T1, ZFP91; assay: Immunoblot of endogenous ZFP91 in SU-DHL-1 cells; format: cell-based
Summary of the method: as §1

[4] = system: ZF degrons fused to eGFP in U2OS cells; assay: Automated imaging assay for degradation of ZF degron-tagged eGFP; format: cell-based; conditions: 14 stable U2OS ZF reporter cell lines, 24 h, dosing range 4.3 nM to 6 μM
Summary of the method: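 U2OS lines stably carrying lentiviral Cilantro 2 reporters (ZF degron–eGFP plus untagged mCherry) under 1 μg ml−1 puromycin. 3,000 cells/well seeded onto compound-preprinted plates; 24 h. PBS wash, 4% paraformaldehyde fix, nuclear stain, eGFP/mCherry imaging. Per-cell eGFP normalized to mCherry, well means to DMSO wells; 1 minus value gives degradation fraction, summed across doses as degradation score. Z′ from controls.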

SALL4 = SALL4 (Homo sapiens, UniProt Q96SW2+Q9UJQ4); assay: Global proteomic analysis of KELLY cells treated with PROTACs; format: cell-based; conditions: 100 nM
Summary of the method: (§2)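 Cells were dosed with test compound at 0.1 μM or with DMSO for 5 h, then washed in PBS and snap-frozen. Lysis was in 8 M urea, 50 mM NaCl, 50 mM EPPS pH 8.5 with protease and phosphatase inhibitors, with bead beating. Digestion used LysC (1:50, 12 h, room temperature), then trypsin (1:50, 6 h, 37 °C). Label-free LC-MS followed; abundances were scaled and statistics run with limma.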

ALK = ALK (Homo sapiens, UniProt P06748+Q96SW2+Q9UM73); assay: Global proteomic analysis of SU-DHL-1 cells treated with PROTACs; format: cell-based; conditions: 0.1 μM, 5 h
Summary of the method: as §2

ZFP91 [5] = target: T1, ZFP91; assay: Immunoblot of endogenous ZFP91 in Jurkat cells; format: cell-based
Summary of the method: as §1

ZFP91 and IKZF3 = assay: Immunoblot of endogenous ZFP91 and IKZF3 in MM1.S cells; format: cell-based
Summary of the method: as §1

[6] = system: ZF proteins and other off-targets in MOLT4 and KELLY cells; assay: MS-based global proteomics of MOLT4 and KELLY cells treated with imide analogues; format: cell-based, human; conditions: 1 μM, 5 h
Summary of the method: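 MOLT4 or Kelly cells given 1 μM compound or DMSO, 5 h. PBS-washed pellets snap-frozen, lysed in 8 M urea, 50 mM NaCl, 50 mM EPPS pH 8.5 with inhibitors by bead beating; Bradford quantitation. 50 μg protein reduced, alkylated, methanol/chloroform precipitated; LysC (1:50, 12 h, room temperature) then trypsin (1:50, 6 h, 37 °C). C18-desalted, LC–MS. Abundances scaled; limma statistics.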

Structure (SMILES): N#Cc1ccc(O[C@H]2CC[C@H](NC(=O)c3ccc(N4CCC(CN5CCN(c6cc7c(cc6F)C(=O)N(C6CCC(=O)NC6=O)C7=O)CC5)CC4)nn3)CC2)cc1Cl (some centres unmarked) [ARV110]
- BRET signal, ternary complex formation between CRBN and ZFP91 [1]: reduced ternary complex formation with off-target ZFP91

Structure (SMILES): Cc1cc(Nc2ncc(Cl)c(Nc3ccccc3S(=O)(=O)C(C)C)n2)c(OC(C)C)cc1C1CCN(CC(=O)NCCNc2cccc3c2C(=O)N(C2CCC(=O)NC2=O)C3=O)CC1 (centres unmarked) [MS4078]
- off-target degradation of endogenous ZFP91 (immunoblot) (ZFP91 [2]): off-target degradation of endogenous ZF proteins ZFP91
- off-target degradation of endogenous ZFP91 (immunoblot) (ZFP91 [3]): off-target degradation of endogenous ZF proteins ZFP91
- degradation of ZF degron-tagged eGFP (off-target ZF degradation) [4]: had a high level of off-target ZF degradation
- degradation of SALL4 (global proteomics) (SALL4): induced degradation of SALL4
- degradation of ALK (global proteomics) (ALK): induced degradation of ALK
- off-target degradation of endogenous ZFP91 (immunoblot) (ZFP91 [5]): off-target degradation of endogenous ZF protein ZFP91

Structure (SMILES): Nc1ccc2c(c1)C(=O)N(C1CCC(=O)NC1=O)C2=O (centres unmarked) [compound 8, 5-aminothalidomide]
- degradation of endogenous ZFP91 and IKZF3 (immunoblot) (ZFP91 and IKZF3): decrease in overall degradation potency as compared to pomalidomide

Structure (SMILES): CC[C@H](C(=O)N1CCCC[C@H]1C(=O)O[C@H](CCc1ccc(OC)c(OC)c1)c1ccccc1OCC(=O)NCCCCCCOc1cccc2c1C(=O)N(C1CCC(=O)NC1=O)C2=O)c1cc(OC)c(OC)c(OC)c1 (some centres unmarked) [dTAG-13]
- off-target degradation of endogenous ZFP91 (immunoblot) (ZFP91 [5]): off-target degradation of endogenous ZF protein ZFP91

Structure (SMILES): Nc1cccc2c1C(=O)N(C1CCC(=O)NC1=O)C2=O (centres unmarked) [pomalidomide]
- degradation of ZF degron-tagged eGFP (off-target ZF degradation) [4]: degraded all 12 ZF degrons that are sensitive to it in a dose-dependent manner
- degradation of ZF proteins and other off-targets (global proteomics) [6]: triggered the degradation of several ZF proteins
